Data set [1] concerns Cryptococcus neoformans. Description: Antifungal activity against Cryptococcus neoformans ATCC 90113 assessed as inhibition of fungal growth by CLSI method. It is filed as functional, organism-based.
Another data set has as its system Candida albicans. Description: Antifungal activity against Candida albicans ATCC 10231 assessed as inhibition of fungal growth by CLSI method. It is filed as functional, organism-based.
The subject of a further data set is Aspergillus fumigatus. Description: Antifungal activity against Aspergillus fumigatus ATCC 1022 assessed as inhibition of fungal growth by CLSI method. The data set is classed as functional, organism-based.
The test system of another data set is Klebsiella pneumoniae. As to the kind of experiment: Antibacterial activity against Klebsiella pneumoniae ATCC BAA1705 assessed as inhibition of bacterial growth by CLSI method. It is filed as functional, organism-based.
For a further data set, the system named is Vero. As to the kind of experiment: Cytotoxicity against African green monkey Vero cells assessed as reduction in cell viability incubated for 48 hrs by Neutral red assay. It is filed as cell-based. To be noted: chlorocebus sabaeus. Put shortly:
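VERO monkey kidney cells seeded at 25,000 cells/well and incubated 24 h to confluency. Peptide added, then a further 48 h incubation. Viability read by neutral red uptake.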

Data set [2] can be described thus: Aggregation property of the compound in PBS assessed as particle size at pH 7.4 measured after 4 hrs by dynamic light scattering analysis (reference value: 802 nm). It is filed as physicochemical. To be noted: buffer, pH 7.4, 4 h.
A short description of data set [3]: Aggregation property of the compound in PBS assessed as polydispersity index at pH 7.4 by dynamic light scattering analysis (reference value: 0.383). The data set is classed as physicochemical. Particulars: buffer.
Data set [4] deals with Cell membrane. Description: Induction of membrane permeabilization and disruption in Cryptococcus neoformans ATCC350 assessed as increase in green fluorescence intensity using FITC-labeled compound at MIC measured after 1 hr by confocal laser scanning microscopic analysis. It is filed as subcellular.
For data set [5], the system named is Cryptococcus neoformans. Description: Potency index, ratio of Amphotericin B IC50 to test compound IC50 for antifungal activity against Cryptococcus neoformans ATCC 90113 assessed as inhibition of fungal growth by CLSI method. The data set is classed as functional.
The next data set deals with Staphylococcus aureus. As to the kind of experiment: Antibacterial activity against methicillin-resistant Staphylococcus aureus ATCC 33591 assessed as inhibition of bacterial growth by CLSI method. It is filed as functional, organism-based.
The test system of a further data set is Enterococcus. As to the kind of experiment: Antibacterial activity against vancomycin resistant Enterococcus ATCC MP-1 assessed as inhibition of bacterial growth by CLSI method. The data set is classed as functional, organism-based.
In the next data set the test system is Escherichia coli. Description: Antibacterial activity against Escherichia coli ATCC 35218 assessed as inhibition of bacterial growth by CLSI method. The data set is classed as functional, organism-based.
The subject of another data set is Pseudomonas aeruginosa. Description: Antibacterial activity against Pseudomonas aeruginosa ATCC 27853 assessed as inhibition of bacterial growth by CLSI method. The data set is classed as functional, organism-based.
The subject of data set [6] is Cryptococcus neoformans. As to the kind of experiment: Potency index, ratio of Amphotericin B MIC to test compound MIC for antifungal activity against Cryptococcus neoformans ATCC 90113 assessed as inhibition of fungal growth by CLSI method. The data set is classed as functional.
Data set [7] has as its system Lipid bilayer. Description: Binding affinity to bacterial membrane mimic EPYC/EPYG (7:3) small unilamellar vesicle assessed as Stern-Volmer quenching constant by tryptophan quenching analysis.
Data set [8] concerns Lipid bilayer. Description: Binding affinity to mammalian membrane mimic EPYC/cholesterol (10:1) small unilamellar vesicle assessed as Stern-Volmer quenching constant by tryptophan quenching analysis.
Data set [9] is described as follows: Aggregation property of the compound in PBS assessed as particle size at pH 7.4 measured after 4 hrs by dynamic light scattering analysis (reference value: 2073 nm). It is filed as physicochemical. To be noted: buffer, pH 7.4, 4 h.
Data set [10] is described as follows: Aggregation property of the compound in PBS assessed as polydispersity index at pH 7.4 by dynamic light scattering analysis (reference value: 0.333). It is filed as physicochemical. To be noted: buffer.
A further data set concerns Cell wall. As to the kind of experiment: Disruption of Cell wall in Cryptococcus neoformans ATCC350 by HR-TEM analysis. The data set is classed as subcellular.
Data set [11] has as its system Cell membrane. Description: Disruption of Plasma membrane in Cryptococcus neoformans ATCC350 by HR-TEM analysis. The data set is classed as cell membranes.
For data set [12], the system named is Cryptococcus neoformans. As to the kind of experiment: Disruption of capsule in Cryptococcus neoformans ATCC350 by HR-TEM analysis.
Data set [13] relates to Cell membrane. Description: Induction of membrane permeabilization in Cryptococcus neoformans ATCC350 assessed as increase in red fluorescence intensity at MIC measured after 1 hr by propidium iodide staining based confocal laser scanning microscopic analysis. The data set is classed as subcellular. Put shortly:
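Cells centrifuged, resuspended in PBS pH 7.4 and stained with propidium iodide. Confocal imaging at >560 nm, with untreated cells as control.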

Data set [14] relates to Cryptococcus neoformans. As to the kind of experiment: Induction of DNA damage in Cryptococcus neoformans ATCC350 assessed as nuclear and chromatin fragmentation by measuring reduction in blue fluorescence intensity at MIC measured after 1 hr by DAPI staining based confocal laser scanning microscopic analysis. It is filed as functional, organism-based. The method in brief: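 Cells centrifuged, resuspended in PBS and stained with DAPI (3.01 µM, 10 min). Confocal imaging at Ex/Em 350/470 nm, with untreated cells as control.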

In data set [15] the test system is Cell membrane. As to the kind of experiment: Induction of pore formation in Cryptococcus neoformans ATCC350 assessed as membrane permeabilization by measuring release of intracellular material at MIC by scanning electron microscopy. The data set is classed as subcellular.

Converted amounts (≈) assume the structure as drawn. The source made the active and inactive calls. The rule behind the calls is not given here. Where a SMILES comes first, the peptide text is derived from it. The star is where a group is joined. Boc = CC(C)(C)OC(=O)* Bounds are passed on as bounds.

For the compound `COC(=O)[C@H](CCCNC(=N)N)NC(=O)[C@H](Cc1c[nH]c2ccccc12)NC(=O)[C@H](Cc1c[nH]cn1)NC(=O)OC(C)(C)C` (Boc-His-Trp-Arg-OMe), the IC50 in the data set on Cryptococcus neoformans [1] was greater than 20 µg/mL. The result in the data set on Candida albicans, in the data set on Aspergillus fumigatus, in the data set on Klebsiella pneumoniae and in the data set on Cell membrane [4] was inactive. Also, the Activity was greater than 10 µg/mL with Vero, 108 nm in [2] and 0.922 in data set [3].

For the compound `CCCCc1ccc(-c2nc(C[C@H](N)C(=O)N[C@@H](Cc3c[nH]c4ccccc34)C(=O)N[C@@H](CCCNC(=N)N)C(=O)OC)c[nH]2)cc1.Cl.Cl`, the “Ratio IC50” value in the data set on Cryptococcus neoformans [5] turned out to be 2. The half-maximal inhibitory concentration (IC50) is 0.37 µg/mL in the data set with Cryptococcus neoformans [1]; 8.74 µg/mL with Staphylococcus aureus; 15.4 µg/mL with Enterococcus; 15.6 µg/mL in the data set on Escherichia coli; greater than 20 µg/mL with Pseudomonas aeruginosa. The MIC with Cryptococcus neoformans [1] is 0.63 µg/mL; in the data set with Staphylococcus aureus, 10 µg/mL; with Enterococcus it was 20 µg/mL; with Escherichia coli, greater than 20 µg/mL. The outcome in the data set on Candida albicans, in the data set on Aspergillus fumigatus and in the data set with Klebsiella pneumoniae was inactive. For the same compound, the Activity in the data set with Vero was greater than 10 µg/mL; in data set [9] it was 2792 nm; in data set [10] it was 0.584. Moreover, in the data set with Cryptococcus neoformans [6], the Ratio is given as 2. Besides, the figures for the KSV in the data set with Lipid bilayer [7] and in the data set with Lipid bilayer [8] were 6.68 and 146, respectively. Also, the outcome in the data set on Cell wall, with Cell membrane [11], in the data set on Cryptococcus neoformans [12], in the data set with Cell membrane [13], in the data set with Cell membrane [4] and in the data set with Cryptococcus neoformans [14] was Active. Also, in the data set with Cell membrane [15], the outcome was Active.

`CCCCc1ccc(-c2nc(C[C@H](NC(=O)OC(C)(C)C)C(=O)N[C@@H](Cc3c[nH]c4ccccc34)C(=O)N[C@@H](CCCNC(=N)N)C(=O)NCc3ccccc3)c[nH]2)cc1`: the IC50 with Cryptococcus neoformans [1] was 1.98 µg/mL (≈ 2.42 µM); with Staphylococcus aureus, 9.13 µg/mL (≈ 11.1 µM); with Enterococcus it was 7.38 µg/mL (≈ 9.01 µM); in the data set with Escherichia coli, greater than 20 µg/mL; in the data set on Pseudomonas aeruginosa, greater than 20 µg/mL. For the same compound, the MIC amounted to 2.5 µg/mL (≈ 3.05 µM) in the data set with Cryptococcus neoformans [1], 10 µg/mL (≈ 12.2 µM) in the data set on Staphylococcus aureus and 10 µg/mL (≈ 12.2 µM) in the data set with Enterococcus. Moreover, the result with Candida albicans, with Aspergillus fumigatus and in the data set on Klebsiella pneumoniae was inactive. In the data set with Vero, the Activity was greater than 10 µg/mL.

As for `CCc1ccc(-c2nc(C[C@H](N)C(=O)N[C@@H](Cc3c[nH]c4ccccc34)C(=O)N[C@@H](CCCNC(=N)N)C(=O)NCc3ccccc3)c[nH]2)cc1.Cl.Cl`, the IC50 in the data set with Cryptococcus neoformans [1] was 2.26 µg/mL; in the data set on Staphylococcus aureus, 18.4 µg/mL; with Enterococcus, 13.5 µg/mL; in the data set on Escherichia coli, greater than 20 µg/mL; in the data set on Pseudomonas aeruginosa, greater than 20 µg/mL. For the same compound, the minimum inhibitory concentration (MIC) in the data set on Cryptococcus neoformans [1] turned out to be 10 µg/mL; with Staphylococcus aureus, 20 µg/mL; in the data set with Enterococcus, 20 µg/mL. Also, the result with Candida albicans, in the data set on Aspergillus fumigatus and in the data set on Klebsiella pneumoniae was inactive. In addition, the Activity in the data set with Vero was greater than 10 µg/mL.

Consider `Cl.Cl.N=C(N)NCCC[C@H](NC(=O)[C@H](Cc1c[nH]c2ccccc12)NC(=O)[C@@H](N)Cc1c[nH]c(-c2ccc(-c3ccccc3)cc2)n1)C(=O)NCc1ccccc1`, for which the IC50 in the data set with Cryptococcus neoformans [1] is 1.17 µg/mL; in the data set on Staphylococcus aureus, 4.44 µg/mL; in the data set on Enterococcus, 8.33 µg/mL; with Escherichia coli, greater than 20 µg/mL; in the data set with Pseudomonas aeruginosa, 18.7 µg/mL. The MIC in the data set with Cryptococcus neoformans [1] is 5 µg/mL; in the data set on Staphylococcus aureus, 5 µg/mL; in the data set on Enterococcus, 20 µg/mL; in the data set on Pseudomonas aeruginosa, greater than 20 µg/mL. Further, the result in the data set on Candida albicans, in the data set on Aspergillus fumigatus and with Klebsiella pneumoniae was inactive. Besides, in the data set on Vero, the Activity was greater than 10 µg/mL.

`CCc1ccc(-c2nc(C[C@H](NC(=O)OC(C)(C)C)C(=O)N[C@@H](Cc3c[nH]c4ccccc34)C(=O)N[C@@H](CCCNC(=N)N)C(=O)NCc3ccccc3)c[nH]2)cc1`: the half-maximal inhibitory concentration (IC50) in the data set on Cryptococcus neoformans [1] was 1.5 µg/mL (≈ 1.9 µM); with Staphylococcus aureus, 8.93 µg/mL (≈ 11.3 µM); in the data set on Enterococcus, 14.9 µg/mL (≈ 18.8 µM); with Escherichia coli it was greater than 20 µg/mL; in the data set on Pseudomonas aeruginosa, greater than 20 µg/mL. Moreover, the MIC with Cryptococcus neoformans [1] is 2.5 µg/mL (≈ 3.16 µM); with Staphylococcus aureus it was 20 µg/mL (≈ 25.3 µM); in the data set on Enterococcus it was greater than 20 µg/mL. Further, the outcome in the data set with Candida albicans, in the data set with Aspergillus fumigatus and in the data set on Klebsiella pneumoniae was inactive. Moreover, the Activity in the data set on Vero was greater than 10 µg/mL.

For the compound `CC(C)(C)OC(=O)N[C@@H](Cc1c[nH]c(-c2ccc(-c3ccccc3)cc2)n1)C(=O)N[C@@H](Cc1c[nH]c2ccccc12)C(=O)N[C@@H](CCCNC(=N)N)C(=O)NCc1ccccc1`, the IC50 with Cryptococcus neoformans [1] is 2.15 µg/mL (≈ 2.56 µM); in the data set on Staphylococcus aureus, 4.56 µg/mL (≈ 5.43 µM); with Enterococcus it was 8.82 µg/mL (≈ 10.5 µM); with Escherichia coli, greater than 20 µg/mL; in the data set on Pseudomonas aeruginosa, 19.8 µg/mL (≈ 23.6 µM). Further, the MIC was 2.5 µg/mL (≈ 2.98 µM) in the data set with Cryptococcus neoformans [1], 10 µg/mL (≈ 11.9 µM) in the data set on Staphylococcus aureus and 10 µg/mL (≈ 11.9 µM) with Enterococcus. The result in the data set on Candida albicans, with Aspergillus fumigatus and in the data set on Klebsiella pneumoniae was inactive. Further, the Activity in the data set with Vero is greater than 10 µg/mL.

(Values after ChEMBL document CHEMBL4831482 (Eur J Med Chem, 2021).)
